The values that follow come from ChEMBL document CHEMBL3813677, “Structure-Activity Relationship Studies and Molecular Modeling of Naphthalene-Based Sphingosine Kinase 2 Inhibitors” (ACS Med Chem Lett, 2016).

Bounds are passed on as bounds.

For assay [1], the target named is T1, Sphingosine kinase 2 (Homo sapiens) (UniProt Q9NRA0).
T1 sequence (whole entry): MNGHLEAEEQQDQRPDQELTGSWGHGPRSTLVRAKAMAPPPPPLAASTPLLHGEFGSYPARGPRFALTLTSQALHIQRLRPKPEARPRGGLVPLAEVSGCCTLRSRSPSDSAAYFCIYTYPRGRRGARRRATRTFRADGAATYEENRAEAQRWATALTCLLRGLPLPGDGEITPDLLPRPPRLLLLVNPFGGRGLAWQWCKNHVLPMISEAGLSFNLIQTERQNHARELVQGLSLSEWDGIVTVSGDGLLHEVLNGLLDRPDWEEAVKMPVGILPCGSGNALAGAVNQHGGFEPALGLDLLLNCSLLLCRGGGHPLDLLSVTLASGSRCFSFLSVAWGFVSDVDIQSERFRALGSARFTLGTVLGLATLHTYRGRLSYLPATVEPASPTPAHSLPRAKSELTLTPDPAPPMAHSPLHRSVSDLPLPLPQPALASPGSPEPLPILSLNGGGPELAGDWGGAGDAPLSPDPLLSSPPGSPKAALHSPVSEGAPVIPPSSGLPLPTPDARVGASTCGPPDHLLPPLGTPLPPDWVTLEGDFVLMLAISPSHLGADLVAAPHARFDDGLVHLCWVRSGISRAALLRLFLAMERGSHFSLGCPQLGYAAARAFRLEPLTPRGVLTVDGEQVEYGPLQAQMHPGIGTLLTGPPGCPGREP
Briefly: Inhibition of human recombinant SphK2 remaining enzyme activity at 1 uM using sphingosine as substrate incubated for 20 mins by scintillation counting analysis in presence of [gamma-32P]ATP.

For assay [2], the target named is T2, Sphingosine kinase 2 (Homo sapiens, UniProt Q9NRA0).
T2 sequence (Q9NRA0 whole entry): T1 sequence (whole entry)
Nature of the assay: Inhibition of human recombinant SphK2 using sphingosine as substrate incubated for 20 mins by scintillation counting analysis in presence of [gamma-32P]ATP.

Assay [3] has as its target Sphingosine kinase 1 (Homo sapiens, UniProt Q9NYA1). Nature of the assay: Inhibition of human recombinant SphK1 using sphingosine as substrate incubated for 20 mins by scintillation counting analysis in presence of [gamma-32P]ATP.
The species named for assay [4] is Homo sapiens. Nature of the assay: Selectivity ratio of Ki for human recombinant SphK1 to Ki for human recombinant SphK2. The method, boiled down:
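Recombinant human SphK1 and SphK2. Inhibitory constants came from kinetic analysis of S1P production, with sphingosine concentration varied and ATP held at a fixed concentration, run with and without inhibitor. Selectivity was taken as the ratio of the two enzymes' constants.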

For orientation: Ki means the equilibrium dissociation constant of an inhibitor or competing ligand from its target.

Sphingosine kinase 1, sequence (Q9NYA1 whole entry): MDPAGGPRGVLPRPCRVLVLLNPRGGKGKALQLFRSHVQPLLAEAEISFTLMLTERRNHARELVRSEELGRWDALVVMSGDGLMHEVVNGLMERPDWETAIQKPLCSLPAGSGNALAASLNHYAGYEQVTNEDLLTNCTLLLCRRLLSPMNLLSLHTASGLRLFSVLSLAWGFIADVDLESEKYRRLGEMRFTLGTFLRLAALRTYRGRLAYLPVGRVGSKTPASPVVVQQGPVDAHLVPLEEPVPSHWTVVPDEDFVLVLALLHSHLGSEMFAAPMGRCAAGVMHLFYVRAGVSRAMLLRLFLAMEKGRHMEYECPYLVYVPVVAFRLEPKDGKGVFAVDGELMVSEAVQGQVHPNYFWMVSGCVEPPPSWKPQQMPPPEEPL

For the compound `N=C(N)N1CCC[C@H]1c1nc(-c2ccc3cc(OCc4ccc(C(F)(F)F)cc4)ccc3c2)no1`, the Activity in assay [1] stood at 42%. Moreover, the Ki in assay [2] was 1020 nM.

Turning to `COCCCOc1ccc2cc(-c3noc([C@@H]4CCCN4C(=N)N)n3)ccc2c1`, the Activity in assay [1] amounted to 109%.

For `CC(C)COc1ccc2cc(-c3noc([C@@H]4[C@@H](O)CCN4C(=N)N)n3)ccc2c1`, in assay [1], the Activity came to 53%. Moreover, the values for the Ki in assay [3] and in assay [2] were 930 nM and 980 nM, respectively. Further, the Ratio Ki in assay [4] worked out at 0.9.

As to `N=C(N)N1CCC[C@H]1c1nc(-c2ccc3cc(OCC(=O)c4ccc(-c5ccccc5)cc4)ccc3c2)no1`, in assay [1], the Activity came out at 77%.

For the compound `N=C(N)N1CCC[C@H]1c1nc(-c2ccc3cc(OCc4ccc(Br)cc4)ccc3c2)no1`, in assay [1], the Activity was determined as 35%.

On to `CCCCOc1ccc2cc(-c3noc([C@@H]4CCCN4C(=N)N)n3)ccc2c1`, for which, in assay [1], the Activity worked out at 69%.

On to `N=C(N)N1CCC[C@H]1c1nc(-c2ccc3cc(OCCc4ccccc4C(F)(F)F)ccc3c2)no1`, for which, in assay [1], the Activity came to 47%.

`N=C(N)N1CCC[C@H]1c1nc(-c2ccc3cc(OCc4cccc(Cl)c4)ccc3c2)no1`: the Activity in assay [1] is 46%.

`CCCCCCCOc1ccc2cc(-c3noc([C@@H]4CCCN4C(=N)N)n3)ccc2c1`: the Activity in assay [1] is 83%.

For `N=C(N)N1CCC[C@H]1c1nc(-c2ccc3cc(O)ccc3c2)no1`, in assay [1], the Activity was 106%.

Turning to `N=C(N)N1CCC[C@H]1c1nc(-c2ccc3cc(OCC(=O)c4ccc(C(F)(F)F)cc4)ccc3c2)no1`, the Activity in assay [1] worked out at 65%.

`N=C(N)N1CCC[C@H]1c1nc(-c2ccc3cc(OCc4cccc(C(F)(F)F)c4)ccc3c2)no1`: the Activity in assay [1] was determined as 81%.

Take `N=C(N)N1CCC[C@H]1c1nc(-c2ccc3cc(OCc4cccc(Br)c4)ccc3c2)no1`: in assay [1], the Activity is 49%.

With `N=C(N)N1CCC[C@H]1c1nc(-c2ccc3cc(OCC(=O)c4ccccc4)ccc3c2)no1`, the Activity in assay [1] is 103%.

In the case of `N=C(N)N1CCC[C@H]1c1nc(-c2ccc3cc(OCC4CCCC4)ccc3c2)no1`, the Activity in assay [1] came out at 57%.

Take `N=C(N)N1CCC[C@H]1c1nc(-c2ccc3cc(OCc4ccccc4)ccc3c2)no1`: the Activity in assay [1] was found to be 97%.

Take `Cc1ccc(COc2ccc3cc(-c4noc([C@@H]5CCCN5C(=N)N)n4)ccc3c2)cc1`: the Activity in assay [1] is 94%.

For `N=C(N)N1CCC[C@H]1c1nc(-c2ccc3cc(OCCc4ccc(C(F)(F)F)cc4)ccc3c2)no1`, the Activity in assay [1] was 30%.

Regarding `CCCCCOc1ccc2cc(-c3noc([C@@H]4CCCN4C(=N)N)n3)ccc2c1`, in assay [1], the Activity is 51%. Further, the inhibitory constant (Ki) in assay [3] was found to be 7200 nM; in assay [2] it was 980 nM. For the same compound, the Ratio Ki in assay [4] worked out at 7.3.

Turning to `N#Cc1ccc(COc2ccc3cc(-c4noc([C@@H]5CCCN5C(=N)N)n4)ccc3c2)cc1`, the Activity in assay [1] was determined as 43%.

As to `N=C(N)N1CCC[C@H]1c1nc(-c2ccc3cc(OCCc4cccc(C(F)(F)F)c4)ccc3c2)no1`, the Activity in assay [1] was 34%.

With `Cc1ccc(S(=O)(=O)Oc2ccc3cc(-c4noc([C@@H]5CCCN5C(=N)N)n4)ccc3c2)cc1`, the Activity in assay [1] stood at 89%.

Turning to `CCCCCCOc1ccc2cc(-c3noc([C@@H]4CCCN4C(=N)N)n3)ccc2c1`, in assay [1], the Activity was 64%. Moreover, the values for the Ki in assay [3] and in assay [2] were over 10000 nM and 3800 nM, respectively. For the same compound, the Ratio Ki in assay [4] is over 2.6.

For `N=C(N)N1CCC[C@H]1c1nc(-c2ccc3cc(OCc4ccc(Cl)cc4)ccc3c2)no1`, in assay [1], the Activity came out at 56%.

With `CCCCCCCCc1ccc(-c2noc([C@@H]3CCCN3C(=N)N)n2)cc1`, in assay [1], the Activity is 61%. In assay [2], the Ki turned out to be 1400 nM.

Regarding `CC(C)COc1ccc2cc(-c3noc([C@@H]4CCCN4C(=N)N)n3)ccc2c1`, in assay [1], the Activity was 74%.

Consider `CC1(C)CCC(C)(C)c2cc(COc3ccc4cc(-c5noc([C@@H]6CCCN6C(=N)N)n5)ccc4c3)ccc21`, for which the Activity in assay [1] stood at 104%.

For the compound `COCCOc1ccc2cc(-c3noc([C@@H]4CCCN4C(=N)N)n3)ccc2c1`, the Activity in assay [1] came out at 118%.

With `CCCCCOc1ccc2cc(-c3noc([C@@H]4[C@@H](O)CCN4C(=N)N)n3)ccc2c1`, the Activity in assay [1] came out at 46%. Further, the Ki in assay [3] came to 730 nM; in assay [2], 900 nM. For the same compound, the Ratio Ki in assay [4] was 0.8.

In the case of `N=C(N)N1CCC[C@H]1c1nc(-c2ccc3cc(OCc4ccc(-c5ccccc5)cc4)ccc3c2)no1`, in assay [1], the Activity was 51%.
